Laboratory results as given in ChEMBL document CHEMBL2346587, “Design, synthesis, and evaluation of a water-soluble antofine analogue with high antiproliferative and antitumor activity” (Bioorg Med Chem, 2013).

Columns and labels:
[1] = biological target: T1, ATP-dependent translocase ABCB1 (Homo sapiens, UniProt P08183); assay: Inhibition of P-gp activity in human paclitaxel-resistant A549 cells potentiation of 2.5 uM gefitinib-induced cytotoxicity at 0.05 uM by SRB assay; type: cell-based; conditions: a549, 0.05 µM
T1 sequence (P08183 whole entry): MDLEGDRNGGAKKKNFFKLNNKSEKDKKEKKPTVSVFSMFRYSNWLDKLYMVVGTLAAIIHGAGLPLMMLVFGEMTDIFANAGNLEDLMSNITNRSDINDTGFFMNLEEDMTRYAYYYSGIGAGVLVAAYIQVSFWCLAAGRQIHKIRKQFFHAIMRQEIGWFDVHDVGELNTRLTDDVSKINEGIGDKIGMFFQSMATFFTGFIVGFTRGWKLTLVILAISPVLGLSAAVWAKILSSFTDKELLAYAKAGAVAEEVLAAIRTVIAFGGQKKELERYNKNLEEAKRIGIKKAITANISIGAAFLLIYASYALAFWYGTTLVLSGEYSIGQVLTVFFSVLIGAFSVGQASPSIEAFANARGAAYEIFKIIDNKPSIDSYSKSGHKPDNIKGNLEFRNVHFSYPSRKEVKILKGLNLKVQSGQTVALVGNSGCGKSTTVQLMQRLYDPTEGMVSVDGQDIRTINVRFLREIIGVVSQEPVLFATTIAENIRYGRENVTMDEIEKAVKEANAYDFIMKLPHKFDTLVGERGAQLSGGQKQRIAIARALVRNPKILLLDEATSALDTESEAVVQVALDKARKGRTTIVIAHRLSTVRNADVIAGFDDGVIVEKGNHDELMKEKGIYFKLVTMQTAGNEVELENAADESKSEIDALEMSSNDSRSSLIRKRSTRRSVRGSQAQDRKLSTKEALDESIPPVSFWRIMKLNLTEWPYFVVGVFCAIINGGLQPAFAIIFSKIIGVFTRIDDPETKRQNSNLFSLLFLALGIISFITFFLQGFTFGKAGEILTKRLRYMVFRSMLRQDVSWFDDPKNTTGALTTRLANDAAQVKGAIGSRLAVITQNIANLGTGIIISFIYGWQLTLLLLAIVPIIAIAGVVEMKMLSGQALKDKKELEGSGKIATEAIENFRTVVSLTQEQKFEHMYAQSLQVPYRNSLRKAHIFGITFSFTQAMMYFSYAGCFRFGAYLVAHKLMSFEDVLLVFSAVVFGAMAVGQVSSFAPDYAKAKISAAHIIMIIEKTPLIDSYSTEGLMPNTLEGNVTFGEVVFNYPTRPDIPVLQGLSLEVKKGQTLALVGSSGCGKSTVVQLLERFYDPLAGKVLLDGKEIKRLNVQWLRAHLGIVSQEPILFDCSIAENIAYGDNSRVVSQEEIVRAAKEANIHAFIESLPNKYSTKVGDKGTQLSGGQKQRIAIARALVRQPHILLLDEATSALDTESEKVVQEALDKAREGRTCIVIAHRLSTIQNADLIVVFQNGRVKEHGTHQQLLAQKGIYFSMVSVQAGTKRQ
How it was run: (§1)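 A549-Pa cells plated at 5 × 10^4 cells/well and co-treated for 48 h with the compound (0–200 nM) plus paclitaxel or gefitinib; growth inhibition by SRB assay. Combination index computed at the 50% inhibition level as CI = D1/(Dx)1 + D2/(Dx)2, comparing combined versus single-agent concentrations.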

[2] = biological target: T1, ATP-dependent translocase ABCB1; assay: Inhibition of P-gp activity in paclitaxel-resistant human A549 cells potentiation of 2.5 uM paclitaxel-induced cytotoxicity at 0.05 uM by SRB assay; type: cell-based; conditions: a549, 0.05 µM; how it was run: as §1
[3] = biological target: TCF4/beta-catenin (Homo sapiens) (UniProt P35222+Q9NQB0); assay: Inhibition of transcription activity of […]/TCF4 (unknown origin) expressed in HEK293 cells after 24 hrs by luciferase reporter gene assay; type: cell-based
How it was run: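 HEK293 cells were co-transfected for 24 h with 100 ng TOPflash β-catenin/Tcf reporter and 5 ng pRL-SV40. Graded compound concentrations were then added for 24 h. Firefly activity was read with a dual-luciferase system and normalized to Renilla. Significance was tested against DMSO control.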

[4] = Inhibition of Wnt signaling in human A549 cells assessed as inhibition of […] expression after 24 hrs by Western blot analysis; type: cell-based
How it was run: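 A549 cells were seeded at 3 × 10^5 per 60 mm dish, grown 24 h, then given graded compound concentrations for 24 h. Lysis was in boiling SDS buffer, with BCA protein assay. 25–50 µg per lane was run on 8–15% SDS-PAGE and blotted to PVDF. Primary antibodies (1:1000–1:2000) went on overnight at 4 °C, then secondary and ECL read-out.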

[5] = system: A549; assay: Cell cycle arrest in human A549 cells assessed as accumulation at G2/M phase at 400 nM after 24 hrs by flow cytometry (reference value: 22.84 %); type: functional
[6] = system: A549; assay: Cell cycle arrest in human A549 cells assessed as accumulation at G2/M phase at 50 nM after 24 hrs by flow cytometry (reference value: 22.84 %); type: functional
[7] = system: HCT-116; assay: Cytotoxicity against human HCT116 cells after 72 hrs by SRB assay; type: functional, cell-based; conditions: HCT-116, 72 h
How it was run: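 SRB growth assay: 5 × 10^3 cells/well exposed to a concentration series for 72 h; fixed in 10% TCA 30 min at 4 °C, stained with 0.4% SRB in 1% acetic acid 30 min, dye dissolved in 10 mM Tris pH 10.0, absorbance at 515 nm. Viability relative to vehicle control; IC50 by non-linear regression; at least three experiments. A549-Pa is a paclitaxel-resistant A549 subline.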

inhibition [3]: Dose-dependent effect
Compound: COc1ccc2c3c(c4cc(OC)c(OC)cc4c2c1)C[C@@]1(CO)CCCN1C3
fractional inhibitory concentration index (FICI) [1]: 0.653
fractional inhibitory concentration index (FICI) [2]: 0.242
inhibition [4]: Dose-dependent effect
Activity [5]: 20.41%
Activity [6]: 20.71%
IC50 [7]: 60 nM
